Published values collected from several papers.
Lines come from different studies, so protocols differ.
Target: Myotonin-protein kinase (DMPK, Homo sapiens, UniProt Q09013)
Sequence (Q09013 1-629, as in one of the studies): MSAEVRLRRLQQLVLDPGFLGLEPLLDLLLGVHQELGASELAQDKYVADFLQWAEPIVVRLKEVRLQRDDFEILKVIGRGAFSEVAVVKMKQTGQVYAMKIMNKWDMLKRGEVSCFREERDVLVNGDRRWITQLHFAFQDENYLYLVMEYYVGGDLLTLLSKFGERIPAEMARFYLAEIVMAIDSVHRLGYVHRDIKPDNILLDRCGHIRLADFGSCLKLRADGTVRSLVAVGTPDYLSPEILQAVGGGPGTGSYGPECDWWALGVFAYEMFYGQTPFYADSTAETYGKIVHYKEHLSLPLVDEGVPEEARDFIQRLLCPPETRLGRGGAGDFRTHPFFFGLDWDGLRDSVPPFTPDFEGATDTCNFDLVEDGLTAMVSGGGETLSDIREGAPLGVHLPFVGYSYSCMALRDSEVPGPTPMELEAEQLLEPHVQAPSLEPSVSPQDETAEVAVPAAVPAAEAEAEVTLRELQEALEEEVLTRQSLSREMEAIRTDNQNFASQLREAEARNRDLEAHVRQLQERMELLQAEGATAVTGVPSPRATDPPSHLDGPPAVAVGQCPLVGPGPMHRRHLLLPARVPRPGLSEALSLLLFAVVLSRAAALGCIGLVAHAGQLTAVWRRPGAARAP

CCCCC(=O)Nc1ccc(-c2ccc3ncn(CCC)c(=O)c3c2)cn1 has a remaining binding of 83% (binding, competition with immobilised ligand; 0.5 µM).
For C=CC(=O)N1CCC([C@@H]2CCNc3c(C(N)=O)c(-c4ccc(Oc5ccccc5)cc4)nn32)CC1, the inhibition was 10% (enzyme activity, inhibitor; 1 µM).
COc1ccc2[nH]c3c4[nH]c5ccc(OC)cc5c4c4c(c3c2c1)C(=O)NC4=O gave a remaining binding of 56% (binding, competition with immobilised ligand; 1 µM).
With CC(C)S(=O)(=O)c1ccc2nccc(Nc3ccc4sc(C5CCCC5)nc4c3)c2c1 the activity vs control was 80% (enzyme activity, inhibitor; 1 µM).
With C=CC(=O)N1CCC[C@@H](n2nc(-c3ccc(Oc4ccccc4)cc3)c3c(N)ncnc32)C1 the inhibition was 1% (enzyme activity, inhibitor; 1 µM).
The remaining binding of C1=C/COCc2cc(ccc2OCCN2CCCC2)Nc2nccc(n2)-c2cccc(c2)COC/1 is reported as 100% (binding; 0.1 µM).
Cc1ccc(NC(=O)c2ccnc(C(F)(F)F)c2)cc1-c1cc(OCCO)nc(N2CCOCC2)c1 has a remaining binding of 100% (binding, competition with immobilised ligand; 1 µM).
With COc1ccc2oc(-c3ccc4nc(N)oc4c3)c/c(=N\c3ccccc3NC(=O)CCN)c2c1 the remaining binding was 102% (binding; 1 µM).
